Measurements as given in ChEMBL document CHEMBL1132567, “Structure-activity studies of conantokins as human N-methyl-D-aspartate receptor modulators” (J Med Chem, 1999).
Starred links: 1 amine or outer side, 2 acyl side, 3 side chain; linkers in the order of their positions; H or OH if unused. Positions of bridges follow the written chain, without caps; N, C: chain ends. Non-standard residues stand in square brackets, D forms with d. Residues, ends and D or L forms follow the SMILES beside them. X1 = NC(=O)CC[C@@H](C(=O)[*:2])[C@H](CC(N)=O)N[*:1]; NMeN = CN[C@@H](CC(N)=O)C(=O)O

Legend:
[1] = biological target: Glutamate [NMDA] receptor; test: The compound was tested for the inhibitory activity against N-methyl-D-aspartate glutamate receptor from mid-frontal region of human brain by measuring spermine-enhanced [3H]- MK-801 binding
Procedure, shortened: (§1)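 Crude synaptosomal membranes from the named human brain region, frozen at -70°C, then washed in water and in 5 mM Tris-HCl pH 7.4. Duplicate tubes at room temperature held membranes (about 0.25 mg/mL protein), 30 μM spermine, 2 nM [3H]MK-801 and peptide at 10^-9–10^-4 M, without added Ca2+ or with 1.5 mM CaCl2. Nonspecific binding was taken with 3 μM unlabeled MK-801. After 45 min, samples were filtered onto GF/B and counted by scintillation.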

[2] = biological target: Glutamate [NMDA] receptor; test: The compound was tested for the inhibitory activity against N-methyl-D-aspartate glutamate receptor from sensorimotor gyri region of human brain by measuring spermine-enhanced [3H]- MK-801 binding; procedure, shortened: as §1
[3] = biological target: Glutamate [NMDA] receptor; test: The compound was tested for the inhibitory activity against N-methyl-D-aspartate glutamate receptor from superior temporal region of human brain by measuring spermine-enhanced [3H]- MK-801 binding; procedure, shortened: as §1

Compound | IC50 [1] | IC50 [2] | IC50 [3]
CC[C@H](C)[C@@H]1NC(=O)[C@H](CC(C)C)NC(=O)[C@@H](NC(=O)[C@H](CCC(N)=O)[C@H](CC(N)=O)NC(=O)[C@H](C)NC(=O)[C@H](CCC(N)=O)NC(=O)[C@H](CC(C)C)NC(=O)[C@H](CCC(=O)O)NC(=O)[C@H](CCC(=O)O)NC(=O)[C@H](CCC(=O)O)NC(=O)CN)CCC(=O)NCCCC[C@@H](C(=O)N[C@@H](CCC(=O)O)C(=O)N[C@@H](CCCCN)C(=O)N[C@@H](CO)C(=O)N[C@@H](CC(N)=O)C(N)=O)NC1=O (H-GEEELQA[X1]ELIKEKSN-NH2; lactam 9-12) | > 20000 nM |  | 
H-GEEELQEDQELIREKSD-NH2 | 20 nM | 18 nM | 9 nM
CC[C@@H](C)[C@H](NC(=O)[C@H](CC(C)C)NC(=O)[C@@H]1CCC(=O)NCCCC[C@H](NC(=O)[C@H](CCC(N)=O)NC(=O)[C@H](CC(C)C)NC(=O)[C@H](CCC(=O)O)NC(=O)[C@H](CCC(=O)O)NC(=O)[C@H](CCC(=O)O)NC(=O)CN)C(=O)N[C@@H](CC(N)=O)C(=O)N[C@H](CCC(N)=O)C(=O)N1)C(=O)N[C@@H](CCCN=C(N)N)C(=O)N[C@@H](CCC(=O)O)C(=O)N[C@@H](CCCCN)C(=O)N[C@@H](CO)C(=O)N[C@@H](CC(N)=O)C(N)=O | 8480 nM |  | 
CSCC[C@H](NC(=O)[C@H](CCCCN)NC(=O)[C@H](CCC(N)=O)NC(=O)[C@H](Cc1ccc(O)cc1)NC(=O)[C@H](CCC(=O)O)NC(=O)[C@H](CCC(=O)O)NC(=O)[C@H](CCC(=O)O)NC(=O)CN)C(=O)N[C@@H](CC(C)C)C(=O)N[C@@H](CCC(=O)O)C(=O)N(C)[C@@H](CC(N)=O)C(=O)N[C@@H](CC(C)C)C(=O)N[C@@H](CCCN=C(N)N)C(=O)N[C@@H](CCC(=O)O)C(=O)N[C@@H](C)C(=O)N[C@@H](CCC(=O)O)C(=O)N[C@H](C(=O)N[C@@H](CCCCN)C(=O)N[C@@H](CCCCN)C(=O)N[C@@H](CC(N)=O)C(=O)N[C@@H](C)C(N)=O)C(C)C (H-GEEEYQKMLE[NMeN]LREAEVKKNA-NH2) | 125 nM |  | 
CC[C@H](C)[C@H](NC(=O)[C@H](CC(C)C)NC(=O)[C@H](CCC(=O)O)NC(=O)[C@H](CCC(N)=O)NC(=O)[C@H](CC(N)=O)NC(=O)[C@H](C)NC(=O)[C@H](CCC(N)=O)NC(=O)[C@H](CC(C)C)NC(=O)[C@H](CCC(=O)O)NC(=O)[C@H](CCC(=O)O)NC(=O)[C@H](CCC(=O)O)NC(=O)CN)C(=O)N[C@@H](CCCN=C(N)N)C(=O)N[C@@H](CCC(=O)O)C(=O)N[C@@H](CCCCN)C(=O)N[C@@H](CO)C(=O)N[C@@H](CC(N)=O)C(N)=O | 3360 nM | 766 nM | 1680 nM
CC[C@@H](C)[C@H](NC(=O)[C@H](CC(C)C)NC(=O)[C@H](CCC(=O)O)[C@H](CCC(N)=O)NC(=O)[C@H](CC(N)=O)NC(=O)[C@H](CCC(=O)O)NC(=O)[C@H](CCC(N)=O)NC(=O)[C@H](CC(C)C)NC(=O)[C@H](CCC(=O)O)NC(=O)[C@H](CCC(=O)O)NC(=O)[C@H](CCC(=O)O)NC(=O)CN)C(=O)N[C@@H](CCCN=C(N)N)C(=O)N[C@@H](CCC(=O)O)C(=O)N[C@@H](CCCCN)C(=O)N[C@@H](CO)C(=O)N[C@@H](CC(N)=O)C(N)=O | 69 nM | 59 nM | 21 nM
H-GEEELQEN-NH2 | 94 nM | 58 nM | 23 nM
CC[C@H](C)[C@H](NC(=O)[C@H](CC(C)C)NC(=O)[C@H](CCC(=O)O)NC(=O)[C@H](CCC(N)=O)NC(=O)[C@H](CC(N)=O)NC(=O)[C@H](CCCCN)NC(=O)[C@H](CCC(N)=O)NC(=O)[C@H](CC(C)C)NC(=O)[C@H](CCC(=O)O)NC(=O)[C@H](CCC(=O)O)NC(=O)[C@H](CCC(=O)O)NC(=O)CN)C(=O)N[C@@H](CCCN=C(N)N)C(=O)N[C@@H](CCC(=O)O)C(=O)N[C@@H](CCCCN)C(=O)N[C@@H](CO)C(=O)N[C@@H](CC(N)=O)C(N)=O | 11000 nM |  | 
H-GEEEYQANQELIREKSN-NH2 | 546 nM | 475 nM | 570 nM
H-GEEEYQKNQELIREKSN-NH2 | 99 nM | 47 nM | 56 nM
